The list is not random: actives were taken first. Their share in the collection is about 2.3%.
Ecoli WT expand: blocks growth of wild type E. coli BW25113; growth inhibition, % at 100 µM; OD600 absorbance; 98,000 compounds, 0.15% hits;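 active = growth inhibition above about 50% at one test dose, limit read from the data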;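 also: growth measured after 20 h incubation at 37 °C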
tolC growth inh: E. coli tolC mutant growth inhibition | AID 573 | growth inhibition, % at 10 µM (by protocol) | 65,000 compounds, 2.2% hits | E. coli BW25113 tolC mutant growth, OD615;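 active = growth inhibition at or above a cutoff equal to the mean over every tested compound plus 3 SD, cut at about 60% in these data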;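 also: growth measured after 20 h incubation at 37 °C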
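Test system: tolC-deleted E. coli BW25113 | Medium: LB with kanamycin 50 µg/mL | Compound dosing: Single concentration, 10 µM final per compound | Schedule: 37 °C, 20 h exposure | Measured by: OD at 615 nm | Evaluation: Percent growth inhibition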
HePTP inh: blocks human HePTP tyrosine phosphatase; P35236; recombinant HePTP phosphatase activity, OD absorbance; inhibition, % at 20 µM; 110,000 compounds, 0.64% hits; AID 521; in the data active = inhibition above about 50%;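 also: plate controls were vehicle for no effect and reference inhibitor for full effect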
Target sequence (P35236 whole entry, looked up): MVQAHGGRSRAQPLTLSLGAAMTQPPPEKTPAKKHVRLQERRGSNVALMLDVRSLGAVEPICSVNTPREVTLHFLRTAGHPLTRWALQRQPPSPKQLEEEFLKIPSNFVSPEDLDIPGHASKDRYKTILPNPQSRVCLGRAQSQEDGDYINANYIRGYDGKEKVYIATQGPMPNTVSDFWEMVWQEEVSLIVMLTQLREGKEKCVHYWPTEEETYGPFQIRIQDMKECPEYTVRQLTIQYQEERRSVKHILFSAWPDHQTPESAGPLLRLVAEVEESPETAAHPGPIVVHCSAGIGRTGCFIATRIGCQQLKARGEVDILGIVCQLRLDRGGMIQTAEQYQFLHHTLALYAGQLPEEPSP
PLAP act: activates human placental alkaline phosphatase; P05187; purified PLAP enzyme, luminescent substrate read-out; active compounds read high; activation fold at 20 µM; 96,000 compounds, 1.2% hits; AID 696; in the data active = activation fold above about 2
AP ELISA ortho: alternative pathway complement inhibition, orthogonal assay. Human serum alternative complement pathway, LPS-coated ELISA, C3 deposition; tested in compound mixtures. 62,000 compounds, 0.08% hits. inhibition, % at 5 µM. AID 1235;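 active = inhibition above 30% in each of the two pooled mixtures holding the compound, so the lower value exceeds 30%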;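 also: 0% = serum in Mg-EGTA without compound and 100% = EDTA serum blank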
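Test system: human serum alternative complement pathway, C3 deposition on LPS-coated wells; also added: Plate-bound LPS; doses: 5 µM per compound in ten-compound mixtures; schedule: 1 h at 37 °C; detection: Anti-C3 ELISA, OD 450 nm; evaluation: percent inhibition of C3 deposition onto LPS; repeats: two pool placements per compound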
Starred values were filed as active, the others as inactive; nt = no result given.

SMILES | Ecoli WT expand | tolC growth inh | HePTP inh | PLAP act | AP ELISA ortho
CCC(NC(=O)Nc1nnc(C(F)(F)F)s1)(C(F)(F)F)C(F)(F)F | 58.0* | 3.8 | 7.5 | 1 | nt
Oc1cccc(C=Nc2ccccc2O)c1 | nt | nt | -16.5 | nt | nt
COC(=O)CSc1ncc(C#N)c(N)n1 | 2.0 | -19.1 | -0.5 | 1.1 | 11.0
Clc1cc(Cl)c(OCc2nc(-c3ccccn3)no2)cc1Cl | -13.0 | -2.7 | -4.1 | 0.8 | 0.8
O=C(O)CCCCCN1C(=O)C(=O)/C(=C(/O)c2ccc([N+](=O)[O-])cc2)C1c1ccc2c(c1)OCO2 (centres undefined) | nt | nt | 104.2* | nt | nt
COc1ccc(OC)c(S(=O)(=O)N2CCC(C(=O)Nc3cccc(C)c3)CC2)c1 | -17.0 | nt | nt | 2.2* | nt
COc1ccc(C(=O)CSc2nc3cc(OC)ccc3n2Cc2ccccc2)cc1 | nt | nt | -10.0 | nt | nt
O=C(N1CCN(c2ccccc2)CC1)C12CC3CC(CC(C3)C1)C2 | -2.0 | 10.8 | -4.2 | 1.1 | 19.7
O=C(/C=C/c1ccco1)Nc1ccc(O)c(-c2nc3ccccc3o2)c1 | nt | nt | 3.0 | nt | nt
COc1ccc2oc(=O)c(C(=O)Nc3ccc(C)cc3C)cc2c1 | nt | nt | 7.5 | nt | nt
Cc1cc(C)n(-c2nc(NC(C)C)nc(NC(C)C)n2)n1 | 17.0 | 87.8* | 3.9 | 1.1 | 3.9
COc1ccc(N2C(=O)c3ccc(C(=O)Nc4cc(Cl)ccc4C(=O)O)cc3C2=O)cc1 | nt | nt | 102.1* | nt | nt
O=C1c2ccccc2C(Nc2cccc(C(F)(F)F)c2)N1Cc1ccco1 (centres undefined) | -5.0 | 93.1* | -0.7 | 1 | 2.4
Cc1nn(Cc2c(F)c(F)c(F)c(F)c2F)c(C)c1NC(=O)c1cccc(COc2ccccc2Cl)c1 | 0.0 | nt | nt | 0.9 | nt
Cc1ccc(OCCCCn2ccnc2)cc1C | nt | nt | -3.2 | nt | nt
COc1ccccc1CNC(=O)[C@@H]1CCCN1C(=O)C1CCN(S(=O)(=O)c2ccc(C)cc2)CC1 | -3.0 | -6.1 | 8.1 | 1.6 | 5.3
COCCn1c(C)cc(C(=O)COC(=O)CCc2ccc(S(=O)(=O)N3CCOCC3)cc2)c1C | 1.0 | 3.4 | 9.7 | 1.5 | nt
O=C(/C=C/Nc1ccc(F)c(Cl)c1)c1ccc(Br)cc1 | nt | nt | -11.9 | nt | nt
Cc1cccc(-c2nnc(NC(=O)c3ccc(Cl)cc3)o2)c1 | 30.0 | 100.0* | 0.8 | 1 | 14.8
COc1cc(CNC2CCCC2)cc(Cl)c1OCc1ccccc1F | 20.0 | nt | nt | 2* | nt
CCCCOC(=O)Nc1ccc(C(=O)OCCC)cc1 | 5.0 | 67.3* | 10.3 | 0.7 | 13.5
Cc1cc2c3c(c1)C1(C(=O)N3C(C)(C)CC2C)C(C#N)=C(N)Oc2cc(O)ccc21 (centres undefined) | 0.0 | 68.2* | 2.4 | 1.4 | 8.7
COc1cccc(-c2nnc(NC(=O)C(C)C)o2)c1 | 9.0 | nt | nt | 0.9 | nt
Cc1ccc(N2C(=O)CC(NCc3cccc4ccccc34)C2=O)cc1 (centres undefined) | nt | nt | 3.1 | nt | nt
C/C(=N\NS(=O)(=O)c1ccc(Cl)cc1)C1CC2CCC1C2 (centres undefined) | nt | nt | -11.2 | nt | nt
SMILES | Ecoli WT expand | tolC growth inh | HePTP inh | PLAP act | AP ELISA ortho
CCNc1nc(NC(C)C)nc(N(C#N)CCOc2ccc(Cl)cc2Cl)n1 | -11.0 | 75.3* | 4.4 | 1.2 | 6.1
CC1=C(C#N)c2nc(N)c(C#N)c(C)c2/C1=C/c1ccc(-c2ccccc2[N+](=O)[O-])o1 | nt | nt | 81.0* | nt | nt
COc1ccc2c(c1)CCc1c(C(=O)Nc3cc(C)n(Cc4ccc(Cl)cc4)n3)noc1-2 | -9.0 | 7.5 | 5.6 | 0.8 | 19.1
Cc1c(/C=N/NC(=O)c2cc(=O)[nH]c(=O)[nH]2)c2ccccn2c1C(=O)c1ccccc1 | -1.0 | nt | nt | 2.2* | nt
O=C(CN(Cc1ccc2c(c1)OCO2)C(=O)CSc1nc2ccccc2o1)NC1CCCCC1 | 2.0 | 100.0* | 5.2 | 1.1 | 17.9
COCc1cc(C)nc(SCC(=O)NC(C)(C)C)c1C#N | nt | nt | 2.7 | nt | nt
C=CC(=O)NC12CC3CC(CC(C3)C1)C2 | nt | nt | -1.6 | nt | nt
CCCn1nc(NC(=O)c2cccs2)c2cc3ccccc3nc21 | 3.0 | nt | nt | 1.1 | nt
N#Cc1nc(Cc2ccccc2)oc1NCc1ccccc1Cl | 30.0 | 92.6* | 2.8 | 1.1 | 9.6
CC(=O)NC1=NC(=O)/C(=C\c2ccc(-c3ccccc3C(=O)O)o2)S1 | nt | nt | 51.0* | nt | nt
Cc1cccc(-n2ncc3c(N4CCC(C)CC4)ncnc32)c1 | -2.0 | 94.5* | 4.9 | 1.6 | 2.9
O=C(NCc1ccco1)C(c1cccs1)N(C(=O)C1COc2ccccc2O1)c1cccc(O)c1 (centres undefined) | -8.0 | 75.9* | 4.7 | 1.3 | 5.1
O=c1c([N+](=O)[O-])c(Nc2ccc(Br)cc2)c2ccccc2n1-c1ccccc1 | nt | nt | 4.3 | nt | nt
O=C(Nc1ccc2nn(-c3ccc(F)cc3)nc2c1)c1ccc(Br)o1 | nt | nt | 81.1* | nt | nt
CC(=O)N(C)c1ccc(NC(=O)c2ccc(C(=O)Nc3ccc(N(C)C(C)=O)cc3)cc2)cc1 | nt | nt | 6.3 | nt | nt
O=C(C[n+]1cccc(NC(=O)c2ccccc2)c1)c1ccc(NC(=O)c2ccccc2)cc1 | 62.0* | nt | nt | 1.1 | nt
Cc1ccc(SCc2[nH]nc3c2C2(C(=O)Nc4ccc(F)cc42)C(C#N)=C(N)O3)cc1 (centres undefined) | -1.0 | nt | nt | 2* | nt
Cc1ccc(C)c(N2CCN(C(=O)c3ccccc3Br)CC2)c1 | -8.0 | 68.9* | 2.3 | nt | 19.1
COc1ccccc1OCCn1cc(/C=C2/C(=O)NC(=O)N(c3ccccc3)C2=O)c2ccccc21 | nt | nt | 4.3 | nt | nt
COc1ccc(CNc2ccc(Br)cc2C(=O)O)c(OC)c1 | nt | nt | 77.4* | nt | nt
CCN1/C(=C/C(C)=O)Sc2ccccc21 | nt | nt | 7.5 | nt | nt
COc1ccc(C/C(O)=C(\C#N)c2nc3ccccc3[nH]2)cc1OC | -10.0 | 5.3 | 2.0 | 2.7* | -5.4
CCC1(C)CC(CC#N)(c2ccccc2OC)CCO1 (centres undefined) | nt | nt | 104.2* | nt | nt
N#Cc1ccc(NC(=O)Nc2ccc(Cl)cc2)cc1 | 48.0 | 89.9* | -12.4 | 0.9 | 15.9
Cc1ccc(S(=O)(=O)CCC(=O)Nc2nccs2)cc1 | 6.0 | nt | nt | 0.9 | nt
SMILES | Ecoli WT expand | tolC growth inh | HePTP inh | PLAP act | AP ELISA ortho
Nc1nc(SCC(=O)Nc2ccc(Br)cc2F)n[nH]1 | 14.0 | -2.7 | 11.2 | 2* | 5.5
O=c1[nH]cnc2c1C1(CCCC1)Cc1ccccc1-2 | 0.0 | 20.1 | 1.2 | 1.3 | 13.4
COc1ccccc1N1CCN(/N=C\c2ccc(O)cc2O)CC1 | nt | nt | 7.3 | nt | nt
O=C(CN1CCCCCC1)N/N=C/c1cccs1 | 5.0 | nt | nt | 2.5* | nt
CCCn1c(CN2CCN(c3cccc(Cl)c3)CC2)nc2c1c(=O)n(C)c(=O)n2C | -4.0 | 9.9 | 6.4 | 1.5 | 23.5
COc1ccc(N/C(N)=N/c2nc(CSc3ccc(Cl)cc3)cc(=O)[nH]2)cc1 | -3.0 | nt | nt | 2* | nt
COc1cccc(-n2nnnc2SCC(=O)N2CCCc3ccccc32)c1 | -13.0 | 24.1 | 4.3 | 1.3 | 13.0
Cc1cc(N2C3CCC2CC(O)(c2ccc(F)cc2)C3)nc(-c2ccccc2)n1 (centres undefined) | -5.0 | 100.0* | 9.9 | 1.4 | 14.5
COc1ccc(-c2[nH]ncc2/C=C(\C#N)C(=O)NC2CC2)cc1 | -3.0 | nt | nt | 2.6* | nt
CCSc1nnc(NC(=O)c2nc(-c3ccccc3)n(-c3ccccc3)n2)s1 | -8.0 | 77.8* | 5.0 | 1.4 | -0.1
COC(=O)c1cn(NC(=O)c2cnccn2)c(=O)c2ccccc12 | 1.0 | 98.6* | -4.3 | 0.9 | 1.3
C=CCNC(=S)NNC(=O)c1ccc(OCC)cc1 | 3.0 | nt | nt | 1.7 | nt
CCOC(=O)c1ccc(CSc2n[nH]c(C)n2)o1 | 4.0 | 16.4 | -11.5 | 2* | -7.6
